Results on 26 compounds are retold here after ChEMBL document CHEMBL2046357, “Inhibitors of Dengue virus and West Nile virus proteases based on the aminobenzamide scaffold” (Bioorg Med Chem, 2012).

Test [1] concerns dengue virus type 2. Nature of the test: Inhibition of Dengue virus 2 NS2B-NS3 protease expressed in Escherichia coli Top10F' at 10 uM pre-incubated for 15 mins before addition of Bz-NIe-Lys-Arg-Arg-AMC substrate by spectrofluorometry. The essentials:
(§1)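 Enzyme (DENV2 protease 25 nM; WNV protease 28 nM) pre-incubated with compound for 15 min at room temperature in 200 mM Tris·HCl pH 9.5, 30% glycerol, with 1% v/v DMSO final. Reaction started with 5 μM substrate. Fluorescence (ex 380/em 460 nm) followed every 90 s for up to 30 min at 37 °C. Percent inhibition calculated against no-compound fluorescence. Aprotinin and DMSO served as controls. Triplicates, averaged.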

The subject of test [2] is West Nile virus. Briefly: Inhibition of West Nile virus NS2B-NS3 protease expressed in Escherichia coli Top10F' at 10 uM pre-incubated for 15 mins before addition of Bz-NIe-Lys-Arg-Arg-AMC substrate by spectrofluorometry. The essentials:
as §1

The subject of test [3] is dengue virus type 2. Briefly: Inhibition of Dengue virus 2 NS2B-NS3 protease expressed in Escherichia coli Top10F' at 25 uM pre-incubated for 15 mins before addition of Bz-NIe-Lys-Arg-Arg-AMC substrate by spectrofluorometry. In short, it runs like this:
as §1

The subject of test [4] is West Nile virus. Nature of the test: Inhibition of West Nile virus NS2B-NS3 protease expressed in Escherichia coli Top10F' at 25 uM pre-incubated for 15 mins before addition of Bz-NIe-Lys-Arg-Arg-AMC substrate by spectrofluorometry. The essentials:
as §1

Test [5] is described as follows: Inhibition of West Nile virus NS2B-NS3 protease expressed in Escherichia coli Top10F' pre-incubated for 15 mins before addition of Bz-NIe-Lys-Arg-Arg-AMC substrate by spectrofluorometry. In short, it runs like this: (§2)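 Protease (DENV2 25 nM; WNV 28 nM) pre-incubated with compound for 15 min at room temperature in 200 mM Tris·HCl pH 9.5 with 30% glycerol. Then 5 μM substrate added, and fluorescence (ex 380/em 460 nm) read at 37 °C for up to 30 min.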

The test system of test [6] is West Nile virus. Nature of the test: Competitive inhibition of West Nile virus NS2B-NS3 protease expressed in Escherichia coli Top10F' at 1 to 5 uM uM assessed as increase in Km of substrate pre-incubated for 15 mins before addition of Bz-NIe-Lys-Arg-Arg-AMC substrate by spectrofluorometry. In short, it runs like this: (§3)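 Inhibitor fixed at 0, 1.0, 3.0 or 5.0 μM; substrate varied 0–50 μM. Initial cleavage rates used to derive apparent Km and kcat. Ki taken from secondary plot of Km,app against inhibitor concentration. Duplicates, repeated three times.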

Test [7] concerns West Nile virus. Briefly: Competitive inhibition of West Nile virus NS2B-NS3 protease expressed in Escherichia coli Top10F' at 1 to 5 uM uM assessed as reduction in kcat/Km of substrate pre-incubated for 15 mins before addition of Bz-NIe-Lys-Arg-Arg-AMC substrate by spectrofluorometry. The essentials: as §3
Test [8] is described as follows: Inhibition of Dengue virus 2 NS2B-NS3 protease expressed in Escherichia coli Top10F' pre-incubated for 15 mins before addition of Bz-NIe-Lys-Arg-Arg-AMC substrate by spectrofluorometry. Further details: species or system dengue virus type 2. In short, it runs like this:
as §2

[9] abbreviates: 25 uM, in the assay text read “at 25 uM” for “at 10 uM”.

Active and inactive are the calls of the source. The calls are words filed in the database; no cut-off is given here.

The inhibition is the percentage by which the read-out fell short of the control. With `O=C(NCc1cn(Cc2ccc(F)cc2)nn1)Nc1ccc(C(=O)Nc2ccccc2)cc1`, the inhibition result in test [1], in test [2] (setting [9]), in test [3] and in test [4] was “inactive” throughout.
For `O=C(NCc1cn(CSc2ccccc2)nn1)Nc1ccc(C(=O)NCCN2CCOCC2)cc1`, the inhibition entry in test [1], in test [2] (setting [9]), in test [3] and in test [4] was “inactive” each time.
For `O=C(NCc1cn(Cc2ccccc2)nn1)Nc1ccc(C(=O)Nc2cccc(Oc3ccccc3)c2)cc1`, the inhibition entry in test [1], in test [2] (setting [9]), in test [3] and in test [4] was “inactive” in each case.
Turning to `O=C(NCc1cn(Cc2ccccc2)nn1)Nc1ccc(C(=O)NCCc2ccccc2)cc1`, the inhibition result in test [1], in test [2] (setting [9]), in test [3] and in test [4] was “inactive” throughout.
Consider `O=C(NCc1cn(CSc2ccccc2)nn1)Nc1cccc(C(=O)Nc2cccc(Oc3ccccc3)c2)c1`, for which the inhibition in test [1] was found to be 40.3%; in test [2] (10 uM) it was 49.3%; in test [3], 58.2%; in test [4] it was 60.3%.
In the case of `O=C(NCc1cn(Cc2ccccc2)nn1)Nc1cccc(C(=O)Nc2cccc(Oc3ccccc3)c2)c1`, the inhibition result in test [1], in test [2] (setting [9]), in test [3] and in test [4] was “inactive” in each case.
As to `O=C(NCc1cn(CSc2ccccc2)nn1)Nc1ccc(C(=O)Nc2ccccc2)cc1`, the inhibition result in test [1], in test [2] (setting [9]), in test [3] and in test [4] was “inactive” each time.
On to `O=C(NCc1cn(CSc2ccccc2)nn1)Nc1ccc(C(=O)NCc2ccccc2)cc1`, for which the inhibition entry in test [1], in test [2] (setting [9]), in test [3] and in test [4] was “inactive” in each case.
Regarding `O=C(NCc1cn(Cc2ccccc2)nn1)Nc1ccc(C(=O)NCc2ccco2)cc1`, the inhibition result in test [1], in test [2] (setting [9]), in test [3] and in test [4] was “inactive” each time.
`O=C(NCc1cn(CSc2ccccc2)nn1)Nc1cccc(C(=O)NCCc2ccccc2)c1`: the inhibition entry in test [1], in test [2] (setting [9]), in test [3] and in test [4] was “inactive” each time.
For `O=C(NCc1cn(Cc2ccccc2)nn1)Nc1cccc(C(=O)NCCc2ccccc2)c1`, the inhibition entry in test [1], in test [2] (setting [9]), in test [3] and in test [4] was “inactive” throughout.
For `O=C(NCc1cn(Cc2ccc(F)cc2)nn1)Nc1ccc(C(=O)NCCc2ccccc2)cc1`, the inhibition entry in test [1], in test [2] (setting [9]), in test [3] and in test [4] was “inactive” throughout.
Regarding `O=C(NCc1cn(Cc2ccc(F)cc2)nn1)Nc1ccc(C(=O)NCc2ccccc2)cc1`, the inhibition entry in test [1], in test [2] (setting [9]), in test [3] and in test [4] was “inactive” each time.
A word on the IC50: it is the midpoint of a concentration-inhibition curve. Turning to `O=C(NCc1cn(Cc2ccc(F)cc2)nn1)Nc1ccc(C(=O)Nc2ccc(Oc3ccccc3)cc2)cc1`, the IC50 in test [5] is 5.51 µM; in test [8] it was 6.82 µM. Further, the inhibition entry in test [6] and in test [7] was “Active” each time. Moreover, the inhibition in test [1] was determined as 55.3%; in test [2] (10 uM) it was 58.8%; in test [3] it was 76%; in test [4] it was 82.3%.
On to `O=C(NCc1cn(Cc2ccc(F)cc2)nn1)Nc1ccc(C(=O)NCc2ccco2)cc1`, for which the inhibition result in test [1], in test [2] (setting [9]), in test [3] and in test [4] was “inactive” throughout.
Consider `O=C(NCc1cn(Cc2ccccc2)nn1)Nc1ccc(C(=O)NCCN2CCOCC2)cc1`, for which the inhibition result in test [1], in test [2] (setting [9]), in test [3] and in test [4] was “inactive” throughout.
In the case of `O=C(NCc1cn(Cc2ccccc2)nn1)Nc1cccc(C(=O)NCc2ccccc2)c1`, the inhibition entry in test [1], in test [2] (setting [9]), in test [3] and in test [4] was “inactive” each time.
As for `O=C(NCc1cn(CSc2ccccc2)nn1)Nc1ccc(C(=O)Nc2ccc(Oc3ccccc3)cc2)cc1`, the inhibition result in test [1], in test [2] (setting [9]), in test [3] and in test [4] was “inactive” each time.
As to `O=C(NCc1cn(CSc2ccccc2)nn1)Nc1ccc(C(=O)NCCc2ccccc2)cc1`, the inhibition entry in test [1], in test [2] (setting [9]), in test [3] and in test [4] was “inactive” in each case.
Take `O=C(NCc1cn(CSc2ccccc2)nn1)Nc1ccc(C(=O)NCc2ccco2)cc1`: the inhibition entry in test [1], in test [2] (setting [9]), in test [3] and in test [4] was “inactive” in each case.
For `O=C(NCc1cn(Cc2ccccc2)nn1)Nc1ccc(C(=O)Nc2ccccc2)cc1`, the inhibition entry in test [1], in test [2] (setting [9]), in test [3] and in test [4] was “inactive” in each case.
With `O=C(NCc1cn(CSc2ccccc2)nn1)Nc1cccc(C(=O)NCc2ccccc2)c1`, the inhibition result in test [1], in test [2] (setting [9]), in test [3] and in test [4] was “inactive” throughout.
Regarding `O=C(NCc1cn(Cc2ccccc2)nn1)Nc1ccc(C(=O)Nc2ccc(Oc3ccccc3)cc2)cc1`, the inhibition in test [1] is 39.4%; in test [2] (10 uM) it was 46.5%; in test [3], 52.5%; in test [4] it was 58%.
For `O=C(NCc1cn(Cc2ccc(F)cc2)nn1)Nc1ccc(C(=O)NCCN2CCOCC2)cc1`, the inhibition result in test [1], in test [2] (setting [9]), in test [3] and in test [4] was “inactive” in each case.
For the compound `O=C(NCc1cn(Cc2ccc(F)cc2)nn1)Nc1ccc(C(=O)Nc2cccc(Oc3ccccc3)c2)cc1`, the inhibition was 41.1% in test [1], 44.5% in test [2] (10 uM), 57% in test [3] and 60.9% in test [4].
In the case of `O=C(NCc1cn(Cc2ccccc2)nn1)Nc1ccc(C(=O)NCc2ccccc2)cc1`, the inhibition result in test [1], in test [2] (setting [9]), in test [3] and in test [4] was “inactive” each time.
